In ChEMBL document CHEMBL1124174, “Substituted benzamides. 1. Potential nondopaminergic antagonists of chemotherapy-induced nausea and emesis” (J Med Chem, 1988):

Tests used:
[1] = molecular target: D(2) dopamine receptor (Rattus norvegicus) (UniProt P61169); experiment: In vivo antagonistic activity against dopamine D2 receptor was measured as catalepsy in rat when administered subcutaneously; format: functional, organism-based
Method in brief: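 Male Long Evans rats (275 g) received graded sc doses in dilute aqueous HCl (pH 4.5-5.5). They were observed 180 min for catalepsy, scored when the animal stayed stationary ≥15 s on a four-cork template.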

[2] = tested on: Mustela putorius furo; experiment: In vivo antagonism of cisplatin-induced emesis in ferret measured as emetic episodes, twice the dose of 3 mg/kg and in 3 ferrets; format: functional
Method in brief: (§1)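 Nonfasted castrated male Fitch ferrets (1–1.5 kg) had jugular catheters implanted ≥48 h earlier under anesthesia. Compounds or saline were given iv twice, 5 min before and 90 min after cisplatin (12 mg/kg iv; 12 mg/mL in warm 0.9% saline). Emesis was observed up to 4 h; events within 1 min counted as one episode. Results were given as mean emetic episodes and % protection versus a pooled historical/concurrent control. t test versus saline.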

[3] = molecular target: D(2) dopamine receptor (Canis lupus familiaris) (UniProt Q9GJU1); experiment: In vivo antagonism activity against dopamine D2 receptor was measured as emesis in dog when administered subcutaneously; format: functional, organism-based
Chain of D(2) dopamine receptor (Canis lupus familiaris) (Q9GJU1 whole entry): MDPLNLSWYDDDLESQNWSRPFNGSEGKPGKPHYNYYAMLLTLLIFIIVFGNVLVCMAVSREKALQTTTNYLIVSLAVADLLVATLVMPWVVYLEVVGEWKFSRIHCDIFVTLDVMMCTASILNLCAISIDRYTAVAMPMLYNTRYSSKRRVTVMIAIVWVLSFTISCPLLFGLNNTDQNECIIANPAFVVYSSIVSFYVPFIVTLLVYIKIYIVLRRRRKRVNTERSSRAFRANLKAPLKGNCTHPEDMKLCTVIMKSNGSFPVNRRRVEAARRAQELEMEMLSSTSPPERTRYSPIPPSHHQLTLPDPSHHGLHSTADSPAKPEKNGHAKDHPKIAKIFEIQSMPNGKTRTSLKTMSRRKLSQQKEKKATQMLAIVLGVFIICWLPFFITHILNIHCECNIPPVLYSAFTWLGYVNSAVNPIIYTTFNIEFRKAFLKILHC

[4] = molecular target: D(2) dopamine receptor (Rattus norvegicus, UniProt P61169); experiment: In vitro antagonistic activity against Dopamine receptor D2 was evaluated for the inhibition of [3H]spiperone binding
Chain of D(2) dopamine receptor (P61169 whole entry): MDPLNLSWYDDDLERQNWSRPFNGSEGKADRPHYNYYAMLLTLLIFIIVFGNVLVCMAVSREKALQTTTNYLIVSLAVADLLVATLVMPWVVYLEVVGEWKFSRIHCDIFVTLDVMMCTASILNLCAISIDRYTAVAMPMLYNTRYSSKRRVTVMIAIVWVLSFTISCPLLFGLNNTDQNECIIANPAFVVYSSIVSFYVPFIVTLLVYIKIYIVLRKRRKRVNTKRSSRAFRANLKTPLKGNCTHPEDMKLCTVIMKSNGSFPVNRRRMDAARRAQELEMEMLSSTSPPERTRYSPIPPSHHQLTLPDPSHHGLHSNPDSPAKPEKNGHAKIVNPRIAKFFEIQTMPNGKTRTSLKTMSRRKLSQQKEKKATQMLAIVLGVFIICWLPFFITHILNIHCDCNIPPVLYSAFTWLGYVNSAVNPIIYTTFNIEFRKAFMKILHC
Method in brief: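 Rat striatal membranes were prepared by differential centrifugation in 50 mM Tris pH 7.4 at 4 °C. Membrane protein (10 mg) was incubated 15 min at 37 °C with 0.1 nM [3H]spiperone and varying competitor concentrations. Buffer: 50 mM Tris HCl pH 7.5, 0.1% ascorbic acid, pargyline, 120 mM NaCl, 5 mM KCl, 2 mM CaCl2, 1 mM MgCl2. (+)-Butaclamol defined nonspecific binding. Bound ligand was collected by filtration and scintillation counted. IC50 by log-logit regression.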

[5] = molecular target: D(2) dopamine receptor (Rattus norvegicus) (UniProt P61169); experiment: In vivo antagonism activity against D2 receptor was measured as stereotypy in rat when administered subcutaneously; format: functional, organism-based
Method in brief: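 Male Long Evans rats (275 g) were dosed sc in dilute aqueous HCl (pH 4.5-5.5) 30 min before apomorphine (1 mg/kg sc).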

[6] = tested on: Mustela putorius furo; experiment: In vivo antagonism of cisplatin-induced emesis in ferret measured as percentage protection for twice the dose of 3 mg/kg and in 3 ferrets; format: functional; method in brief: as §1

Chain of D(2) dopamine receptor (Rattus norvegicus) (P61169 whole entry): as above

SMILES | IC50 [4] [nM] | ED50 [5] [mg/kg] | ED50 [1] [mg/kg] | Emetic episodes [2] | ED50 [3] [mg/kg] | Protection [6] [%]
C=CCN1CCCC1CNC(=O)c1cc2nn[nH]c2cc1OC(C)C(C)=O (stereo unspecified) | > 1000 | > 40 | > 40 | 5.7 | > 3 | 21
CCN(CC)CCNC(=O)c1cc(Cl)c(N)cc1OC(C)C(C)O (stereo in doubt; 8g) | – | > 40 | > 40 | – | > 3 | –
CCN(CC)CCNC(=O)c1cc(Cl)c(N)cc1OC[C@@H](C)O (stereo in doubt; 8f) | – | > 40 | > 40 | – | > 3 | –
CCN(CC)CCN(C)C(=O)c1cc(Cl)c(N)cc1O.Cl | > 1000 | > 40 | > 40 | 5 | > 3 | 30
CCN(CC)CCNC(=O)c1cc(Cl)c(N)cc1OCC(=O)OC | > 1000 | > 40 | > 40 | 5 | > 3 | 30
C=CCN1CCCC1CNC(=O)c1cc2[nH]nnc2cc1O (stereo unspecified) | > 1000 | – | – | – | – | –
CCN(CC)CCNC(=O)c1cc(Cl)c(N)cc1OC[C@@H](C)O (stereo in doubt; 8e) | – | > 40 | > 40 | – | > 3 | –
CCN1CCCCCOc2cc(N)c(Cl)cc2C(=O)NCCC1 | 7.7 | 10 | > 40 | 2.3 | > 3 | 67

The next lines start with results.

IC50 [4] [nM] | ED50 [5] [mg/kg] | SMILES | ED50 [1] [mg/kg] | Emetic episodes [2] | ED50 [3] [mg/kg] | Protection [6] [%]
> 1000 | > 40 | CCN(CC)CCNC(=O)c1cc(Cl)c(N)cc1OCC(O)CO (stereo unspecified) | > 40 | 6.3 | > 3 | 10
> 1000 | > 40 | CCN(CC)CCC[S+]([O-])c1cc(Cl)c(N)cc1OC (stereo unspecified) | > 40 | 2 | > 1 | 70
> 1000 | > 40 | CCN(CC)CCNC(=O)c1cc(Cl)c(N)c2c(C)c(C)oc12 | > 40 | 3.3 | > 3 | 53
> 1000 | > 40 | CCN(CC)CCNC(=O)c1cc(Cl)c(N)cc1OCC1(C)CO1 (stereo unspecified) | > 40 | 3.3 | > 3 | 53
– | > 40 | C=CCN1CCCC1CNC(=O)c1cc2nn[nH]c2cc1O (stereo unspecified) | > 40 | 8 | > 3 | 0
200 | – | C=CCN1CCCC1CNC(=O)c1cc2[nH]nnc2cc1OC (stereo unspecified) [ALIZAPRIDE] | – | – | – | –
> 1000 | > 40 | CCN(CC)CCNC(=O)c1cc(Cl)c(N)cc1OCc1ccccc1 | > 40 | – | > 1 | –
> 1000 | > 40 | CCN(CC)CCNC(=O)c1cc(Cl)c(N)cc1OCc1cc(C)no1 | > 40 | 2 | > 3 | 72
> 1000 | – | CCN1CCCNC(=O)c2cc(Cl)c(N)cc2OCCOCC1 | > 40 | 11.7 | > 3 | 0
> 1000 | > 40 | CCN(CC)CCN(C)C(=O)c1cc(Cl)c(N)cc1OC | > 40 | 8.7 | > 3 | 0
– | > 40 | CCN(CC)CCNC(=O)c1cc(Cl)c(N)cc1OC(C)C(C)O (stereo in doubt; 8h) | > 40 | – | > 3 | –
> 1000 | > 40 | CCN(CC)CCNC(=O)c1cc(Cl)c(N)cc1OCCC1(C)OCCO1 | > 40 | 1.3 | > 3 | 80
– | > 40 | CCN(CC)CCNC(=O)c1cc(Cl)c(N)cc1OC(C)C(C)O (stereo in doubt; 8g,h) | > 40 | – | – | –
